Results on two molecules are retold here after ChEMBL document CHEMBL4118105, “High-Affinity Peptidomimetic Inhibitors of the DCN1-UBC12 Protein-Protein Interaction” (J Med Chem, 2018).

≈ marks a conversion by molar mass, not a printed value. Calls of active or inactive are those of the source. The rule behind the calls is not given here.

Data set [1] concerns the target T1, DCN1-like protein 1 (Homo sapiens, UniProt Q96GG9). Kind of data set: Inhibition of DCN1-mediated CUL1 neddylation in human H2170 cells at 10 uM after 16 hrs by Western blot analysis. In kind it is cell-based. The essentials: (§1)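 H2170 cells exposed to compound for 16 h, then lysed in Triton X-100 or RIPA buffer with phosphatase inhibitors. Neddylated and unneddylated cullins, NRF2 and CDT1 read by Western blot on whole-cell lysate, with GAPDH as loading control.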
Target sequence in this assay (Q96GG9 whole entry, looked up): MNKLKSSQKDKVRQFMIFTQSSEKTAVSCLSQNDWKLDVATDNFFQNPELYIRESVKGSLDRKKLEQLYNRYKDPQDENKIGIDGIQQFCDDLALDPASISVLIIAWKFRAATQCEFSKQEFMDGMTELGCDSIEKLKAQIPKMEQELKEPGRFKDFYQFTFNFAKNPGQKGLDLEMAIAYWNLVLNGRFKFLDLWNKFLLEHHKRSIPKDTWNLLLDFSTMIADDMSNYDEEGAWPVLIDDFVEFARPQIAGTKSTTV

The target in data set [2] is T1, DCN1-like protein 1. As to the kind of experiment: Inhibition of DCN1-mediated CUL2 neddylation in human H2170 cells at 10 uM after 16 hrs by Western blot analysis. The format is cell-based. The essentials:
as §1
On the technique in general: Immunoblotting shows a protein as a band on a membrane.
Target sequence in this assay (Q96GG9 whole entry, looked up): as above

The target of data set [3] is T1, DCN1-like protein 1. As to the kind of experiment: Inhibition of DCN1-mediated CUL5 neddylation in human SK-MES-1 cells at 10 uM after 16 hrs by Western blot analysis. The format is cell-based.
Target sequence in this assay (Q96GG9 whole entry, looked up): as above
Data set [4] addresses T1, DCN1-like protein 1. Kind of data set: Inhibition of DCN1-mediated CUL3 neddylation in human H2170 cells assessed as increase in NRF2 level at 10 uM after 16 hrs by Western blot analysis. The format is cell-based. The gist of the method: as §1
Target sequence in this assay (Q96GG9 whole entry, looked up): as above
For data set [5], the target named is T1, DCN1-like protein 1. Kind of data set: Inhibition of DCN1 interaction with UBC12 protein in human H2170 cell lysate at 20 uM after 3 hrs by immunoprecipitation assay. The essentials: (§2)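 Endogenous DCN1 pulled down from precleared lysates of treated cells with DCN1 antibody for 3 h, then protein A&G beads at 4 °C overnight with rotation. Beads washed three times in lysis buffer, complexes resolved by SDS−PAGE and immunoblotted.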
Target sequence in this assay (Q96GG9 whole entry, looked up): as above

In data set [6] the target is T1, DCN1-like protein 1. Kind of data set: Binding affinity to biotin labeled recombinant N-terminal His6-tagged human DCN1 (58 to 259 residues) expressed in Escherichia coli Rosetta2 cells by biolayer interferometry analysis. The gist of the method: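 Recombinant human DCN1 (58–259) was biotinylated at a 1:1 molar ratio in PBS for 2 h at 4 °C, dialyzed, then loaded on super streptavidin sensors from a 10 μg/mL solution. Blocked streptavidin sensors served as reference.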
Target sequence in this assay (Q96GG9 whole entry): as the sequence (Q96GG9 whole entry, looked up) above

The target in data set [7] is T1, DCN1-like protein 1. As to the kind of experiment: Inhibition of DCN1-mediated CUL1 neddylation in human SK-MES-1 cells at 10 uM after 16 hrs by Western blot analysis. In kind it is cell-based.
Target sequence in this assay (Q96GG9 whole entry, looked up): as above
Data set [8] addresses T1, DCN1-like protein 1. Kind of data set: Inhibition of DCN1-mediated CUL4A neddylation in human H2170 cells at 10 uM after 16 hrs by Western blot analysis. In kind it is cell-based. The gist of the method: as §1
For data set [9], the target named is T1, DCN1-like protein 1. As to the kind of experiment: Inhibition of DCN1-mediated CUL3 neddylation in human H2170 cells at 10 uM after 16 hrs by Western blot analysis. In kind it is cell-based. The essentials:
as §1

Data set [10] has as its target T1, DCN1-like protein 1. As to the kind of experiment: Binding affinity to biotin labeled recombinant N-terminal His6-tagged human DCN1 (58 to 259 residues) expressed in Escherichia coli Rosetta2 cells assessed as association rate constant by biolayer interferometry analysis. The gist of the method: (§3)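 Biotinylated DCN1 (1:1 molar biotin reagent, 4 °C 2 h, dialysed) loaded on super streptavidin sensors from 10 μg/mL to 11−12 nm response; blocked streptavidin sensors as reference. Run at 30 °C, 1000 rpm, in PBS with 0.1% BSA, 0.01% Tween-20, 2% DMSO; 10 min baseline wash. kon/koff from 1:1 binding model fits; two independent experiments.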
For orientation: BLI is a label-free optical method that tracks binding on a fibre tip over time.

Data set [11] concerns the target T1, DCN1-like protein 1. Kind of data set: Stabilization of DCN1 in human H2170 cells at 10 uM incubated for 1 hr by cellular thermal shift assay. In kind it is cell-based. The essentials:
(§4)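 H2170 cells (5 × 10^5 per sample) given compound or DMSO for 1 h, washed three times in PBS, resuspended in PBS with protease inhibitor, and heated at 53 °C for 3 min. Three liquid-nitrogen freeze/thaw-on-ice cycles followed. DCN1 in the supernatant read by Western blot, with GAPDH as loading control.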

Data set [12] addresses T1, DCN1-like protein 1. As to the kind of experiment: Inhibition of DCN1-mediated CUL4A neddylation in human SK-MES-1 cells at 10 uM after 16 hrs by Western blot analysis. The format is cell-based.
Data set [13] addresses T1, DCN1-like protein 1. Kind of data set: Inhibition of DCN1-mediated CUL3 neddylation in human SK-MES-1 cells at 10 uM after 16 hrs by Western blot analysis. The format is cell-based.
Data set [14] addresses T1, DCN1-like protein 1. Kind of data set: Inhibition of DCN1-mediated CUL5 neddylation in human H2170 cells at 10 uM after 16 hrs by Western blot analysis. The format is cell-based. The gist of the method:
as §1

In data set [15] the target is T1, DCN1-like protein 1. Kind of data set: Inhibition of DCN1-mediated CUL4B neddylation in human SK-MES-1 cells at 10 uM after 16 hrs by Western blot analysis. The format is cell-based.
Data set [16] concerns the target T1, DCN1-like protein 1. As to the kind of experiment: Binding affinity to biotin labeled recombinant N-terminal His6-tagged human DCN1 (58 to 259 residues) expressed in Escherichia coli Rosetta2 cells assessed as dissociation rate constant by biolayer interferometry analysis. The essentials:
as §3

For data set [17], the target named is T1, DCN1-like protein 1. Kind of data set: Inhibition of DCN1-mediated CUL2 neddylation in human SK-MES-1 cells at 10 uM after 16 hrs by Western blot analysis. In kind it is cell-based.
Data set [18] addresses T1, DCN1-like protein 1. As to the kind of experiment: Inhibition of DCN1-mediated CUL4B neddylation in human H2170 cells at 10 uM after 16 hrs by Western blot analysis. The format is cell-based. The gist of the method: as §1
Data set [19] has as its system NCI-H2170. As to the kind of experiment: Effect on UBC12 levels in human NCI-H2170 cells at 5 to 10 uM after 24 hrs by Western blot analysis. The format is functional, cell-based.
In data set [20] the target is T1, DCN1-like protein 1. As to the kind of experiment: Inhibition of DCN1-mediated CUL3 neddylation in human SK-MES-1 cells up to 10 uM after 16 hrs by Western blot analysis. In kind it is cell-based.
Data set [21] addresses T1, DCN1-like protein 1. As to the kind of experiment: Inhibition of DCN1-mediated CUL3 neddylation in human H2170 cells assessed as increase in NRF2 level at 0.1 to 10 uM after 16 hrs by Western blot analysis. The format is cell-based. The essentials:
as §1

Data set [22] deals with T1, DCN1-like protein 1. Kind of data set: Inhibition of DCN1-mediated CUL4A neddylation in human H2170 cells at 0.1 to 10 uM after 16 hrs by Western blot analysis. The format is cell-based. The essentials: as §1
Data set [23] has as its target T1, DCN1-like protein 1. As to the kind of experiment: Inhibition of DCN1-mediated CUL4B neddylation in human H2170 cells at 0.1 to 10 uM after 16 hrs by Western blot analysis. In kind it is cell-based. The gist of the method:
as §1

The target in data set [24] is T1, DCN1-like protein 1. Kind of data set: Inhibition of DCN1-mediated CUL2 neddylation in human H2170 cells at 0.1 to 10 uM after 16 hrs by Western blot analysis. In kind it is cell-based. The gist of the method: as §1
Data set [25] concerns the target T1, DCN1-like protein 1. Kind of data set: Inhibition of DCN1 interaction with UBC12 protein in human H2170 cell lysate after 24 hrs by immunoprecipitation assay. The essentials:
as §2

A short description of data set [26]: Equilibrium aqueous solubility of the compound in phosphate buffer of pH 7.4 after 24 hrs by shake-flask method. In kind it is physicochemical. The essentials:
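Excess solid was suspended in phosphate buffer pH 7.4, sonicated 30 min, then shaken 24 h at room temperature. Suspensions were centrifuged at 15 000 rpm for 15 min and filtered through 0.45 μm membranes. The saturated concentration was read by UV at each compound's absorption maximum, found by spectrum scan.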

Data set [27] has as its target T1, DCN1-like protein 1. As to the kind of experiment: Inhibition of DCN1-mediated CUL4A neddylation in human H2170 cells assessed as increase in CDT1 level at 0.1 to 10 uM after 16 hrs by Western blot analysis. The format is cell-based. The essentials:
as §1

The target of data set [28] is T1, DCN1-like protein 1. As to the kind of experiment: Inhibition of DCN1-mediated CUL3 neddylation in human H2170 cells after 16 hrs by Western blot analysis. In kind it is cell-based. The gist of the method:
as §1

The subject of data set [29] is NCI-H2170. Kind of data set: Effect on DCN1 levels in human NCI-H2170 cells at 5 to 10 uM after 24 hrs by Western blot analysis. In kind it is functional, cell-based.
In data set [30] the target is T1, DCN1-like protein 1. As to the kind of experiment: Inhibition of DCN1-mediated CUL5 neddylation in human H2170 cells at 0.1 to 10 uM after 16 hrs by Western blot analysis. The format is cell-based. The essentials:
as §1

In data set [31] the target is T1, DCN1-like protein 1. As to the kind of experiment: Stabilization of DCN1 in human H2170 cells incubated for 1 hr by cellular thermal shift assay. In kind it is cell-based. The essentials: as §4

The Kd is the free concentration of one partner at which half of the binding sites on the other are occupied at equilibrium, for simple one-to-one binding. As a reminder, the thermodynamic solubility is solubility found after equilibrating the solid with the medium.

In the case of `CCC(=O)N[C@@H](Cc1nc2ccc(Cl)cc2s1)C(=O)N[C@H](C(=O)N[C@@H](CCCCN)C(=O)N[C@@H]1CCOc2ccccc21)C1CCNCC1`, the inhibition entry in [1], in data set [2], in data set [3], in data set [4], in data set [5] and in data set [7] was “inactive” in each case. Also, the inhibition result in [8], in [9], in [12], in [13], in data set [14] and in data set [15] was “inactive” each time. For the same molecule, the inhibition result in data set [17] and in [18] was “inactive” throughout. Also, in data set [6], the Kd came to 1470 nM. Moreover, the K was 2.4 ×10³ /M/s in [10] and 2.6 ×10⁻³ /s in data set [16]. For the same molecule, the outcome in data set [11] was inactive.

In the case of `CCC(=O)N[C@@H](Cc1nc2ccc(Cl)cc2s1)C(=O)N[C@H](C(=O)N[C@@H](CCCCN)C(=O)N[C@@H]1CCOc2ccccc21)C1CCOCC1`, the inhibition result in data set [1], in data set [20] and in data set [21] was “Active” each time. Further, the outcome in [19] and in data set [29] was inactive. Further, in [6], the Kd was 6.7 nM. The inhibition entry in data set [22], in data set [23], in data set [24], in data set [27] and in data set [30] was “inactive” each time. In addition, the inhibition result in [25] and in data set [28] was “Dose-dependent effect” throughout. Moreover, in [26], the solubility (thermodynamic) at 24 h worked out at 54 µM (≈ 38.5 µg/mL). For the same molecule, the figures for the K in data set [10] and in [16] were 2.9 ×10⁵ /M/s and 2 ×10⁻³ /s, respectively. In [31], the Activity entry was “Dose-dependent effect”.
